{"data": "Measurements collected from several papers", "BRAF": "Serine/threonine-protein kinase B-raf (BRAF, Homo sapiens, UniProt P15056)", "BRAF V600E": "Serine/threonine-protein kinase B-raf (BRAF, Homo sapiens, UniProt P15056, V600E)", "note": "Protocols differ between the studies behind these lines."}
{"SMILES": "CC(C)(O)[C@H]1CC[C@H](Nc2ccc3ncc(-c4cccc(C(F)(F)F)c4)n3n2)CC1", "target": "BRAF", "test": "enzyme activity, inhibitor", "conditions": "1 µM", "measurement": "remaining activity", "result": "93.8%"}
{"SMILES": "N[C@@H]1CCN(c2nccc(-c3cnn4ncccc34)n2)C1", "target": "BRAF V600E", "test": "binding", "conditions": "1 µM", "measurement": "remaining binding", "result": "97%"}
{"SMILES": "Cc1ccc(NC(=O)c2ccc(CN3CCN(C)CC3)cc2)cc1Nc1nc(-c2cccnc2)cs1", "target": "BRAF", "test": "cell-free assay", "conditions": "0.5 µM", "measurement": "remaining signal", "result": "92.3%"}
{"SMILES": "Cc1ccc(C(CS(=O)(=O)c2ccccc2)=NNC2=NC(=O)C(=NNc3ccc(Cl)cc3)S2)cc1", "target": "BRAF V600E", "test": "enzyme activity, inhibitor, ATP luminescence", "conditions": "1 µM", "measurement": "inhibition", "result": "61%"}
{"SMILES": "Cc1ccc(C(=O)NCc2ccsc2)cc1C#Cc1cn(C(C)C)c2ncnc(N)c12", "target": "BRAF", "test": "enzyme activity, inhibitor", "conditions": "1 µM", "measurement": "activity vs control", "result": "47%"}
{"SMILES": "Cc1ccc(C(CS(=O)(=O)c2ccccc2)=NNC2=NC(=O)C(=NNc3ccc([N+](=O)[O-])cc3)S2)cc1", "target": "BRAF V600E", "test": "enzyme activity, inhibitor, ATP luminescence", "conditions": "10 nM", "measurement": "inhibition", "result": "31%"}
{"SMILES": "O=C(Nc1cccnn1)N1CCC(=Cc2cccc(Oc3ccc(C(F)(F)F)cn3)c2)CC1", "target": "BRAF V600E", "test": "cell-free assay, competition with immobilised ligand", "conditions": "1 µM", "measurement": "remaining binding", "result": "100%"}
{"SMILES": "CC(C)(C)c1nc(-c2cccc(NS(=O)(=O)c3c(F)cccc3F)c2F)c(-c2ccnc(N)n2)s1", "target": "BRAF V600E", "test": "enzyme activity, inhibitor, radiometric", "conditions": "1 µM", "measurement": "activity vs control", "result": "1%"}
{"SMILES": "Nc1ncnc2occ(-c3ccc(NC(=O)Nc4cc(C(F)(F)F)ccc4F)cc3)c12", "target": "BRAF V600E", "test": "cell-free assay", "conditions": "20 µM", "measurement": "remaining signal", "result": "0.05%"}
{"SMILES": "CC(C)(C)c1nc(-c2cccc(NS(=O)(=O)c3c(F)cccc3F)c2F)c(-c2ccnc(N)n2)s1", "target": "BRAF V600E", "test": "enzyme activity, inhibitor, ATP luminescence", "conditions": "1 µM", "measurement": "inhibition", "result": "81%"}
{"SMILES": "CCCCN(CCCC)C(=O)CN1C[C@H](c2cc(OC)c3c(c2)OCO3)[C@@H](C(=O)O)[C@@H]1CC(C)(C)CCC", "target": "BRAF V600E", "test": "cell-free assay, competition with immobilised ligand", "conditions": "1 µM", "measurement": "remaining binding", "result": "89.1%"}
{"SMILES": "Cc1ccc(C(CS(=O)(=O)c2ccccc2)=NNC2=NC(=O)C(=NNc3ccccc3)S2)cc1", "target": "BRAF V600E", "test": "enzyme activity, inhibitor, ATP luminescence", "conditions": "1 µM", "measurement": "inhibition", "result": "67%"}
{"SMILES": "Cc1c(NC(=O)c2cc(C(N)=O)nc3cc(F)ccc23)c(C(F)(F)F)nn1Cc1ccc(C(C)(C)C)cc1", "target": "BRAF V600E", "test": "cell-free assay, competition with immobilised ligand", "conditions": "1 µM", "measurement": "remaining binding", "result": "98%"}
{"SMILES": "Cc1sc(C(=O)NC2COC2)cc1-n1cc(NC(=O)Nc2c(F)cccc2Cl)cn1", "target": "BRAF", "test": "enzyme activity, inhibitor", "conditions": "10 µM", "measurement": "remaining activity", "result": "105%"}
{"SMILES": "CN(c1nccc(-c2cnn3ncccc23)n1)C1CC1", "target": "BRAF", "test": "binding", "conditions": "1 µM", "measurement": "remaining binding", "result": "100%"}
{"SMILES": "Cc1ccc(C(=O)Nc2ccc(CN3CCN(C)CC3)c(C(F)(F)F)c2)cc1C#Cc1cnc2cccnn12", "target": "BRAF", "test": "cell-free assay", "conditions": "23.5 nM", "measurement": "remaining signal", "result": "15%"}
{"SMILES": "COc1ccc2c(c1)O[C@H](c1ccc(OC)c(OC)c1)C[C@@H]2NC(=O)C1(c2ccc3c(c2)OC(F)(F)O3)CC1", "target": "BRAF V600E", "test": "cell-free assay, competition with immobilised ligand", "conditions": "1 µM", "measurement": "remaining binding", "result": "93%"}
{"SMILES": "Cc1cc(NC(=O)c2cccc3cc(-c4cccc5[nH]nc(N)c45)ccc23)ccc1F", "target": "BRAF", "test": "enzyme activity, inhibitor", "conditions": "0.1 µM", "measurement": "activity vs control", "result": "99%"}
{"SMILES": "O=C(NS(=O)(=O)c1ccc(NCC2CCOCC2)c([N+](=O)[O-])c1)c1ccc(N2CCN(Cc3ccc(C(F)(F)F)cc3-c3ccc(Cl)cc3)CC2)cc1Oc1cnc2[nH]ccc2c1", "target": "BRAF V600E", "test": "cell-free assay, competition with immobilised ligand", "conditions": "1 µM", "measurement": "remaining binding", "result": "83%"}
{"SMILES": "Cc1cnn2ncc(-c3ccnc(N(C)C)n3)c2c1", "target": "BRAF V600E", "test": "binding", "conditions": "1 µM", "measurement": "remaining binding", "result": "91%"}
{"SMILES": "C[C@@H]1CCN(C(=O)CC#N)C[C@@H]1N(C)c1ncnc2[nH]ccc12", "target": "BRAF", "test": "cell-free assay", "conditions": "0.5 µM", "measurement": "remaining signal", "result": "93.7%"}
{"SMILES": "CNC(=O)Nc1ccc2c(c1)[C@@]1(CC2)OC(=O)N(CC(=O)N(Cc2ccc(F)cc2)[C@@H](C)C(F)(F)F)C1=O", "target": "BRAF V600E", "test": "cell-free assay, competition with immobilised ligand", "conditions": "1 µM", "measurement": "remaining binding", "result": "96%"}
{"SMILES": "Cc1ccc(C(CS(=O)(=O)c2ccccc2)=NNc2nc(-c3ccc(OCCCCOc4ccc(-c5csc(NN=C(CS(=O)(=O)c6ccccc6)c6ccc(C)cc6)n5)cc4)cc3)cs2)cc1", "target": "BRAF V600E", "test": "enzyme activity, inhibitor, ATP luminescence", "conditions": "1 µM", "measurement": "inhibition", "result": "84%"}
{"SMILES": "COc1cc(Cl)c(C(=O)N[C@@H](CN[C@H]2CC[C@@H](N)CC2)Cc2ccc(C#N)cc2)cc1-c1ccc(CN[C@H](C)c2ccc(C)cc2)o1", "target": "BRAF", "test": "enzyme activity, inhibitor", "conditions": "1 µM", "measurement": "remaining activity", "result": "97%"}
{"SMILES": "CC(C)(C)c1nc2c(s1)c1nc(N)ncc1c1ccc(NS(=O)(=O)c3c(F)cccc3F)c(F)c12", "target": "BRAF", "test": "enzyme activity, inhibitor, radiometric", "conditions": "1 µM", "measurement": "remaining activity", "result": "27%"}
{"SMILES": "COc1cc(Nc2c(C#N)cnc3cc(OCCCN4CCN(C)CC4)c(OC)cc23)c(Cl)cc1Cl", "target": "BRAF", "test": "cell-free assay", "conditions": "0.5 µM", "measurement": "remaining signal", "result": "91.7%"}
{"SMILES": "Cc1nc(C2CCN(C(=O)c3ccc(OC(F)(F)F)cc3N)CC2)c2ncc(N3CCN(C)CC3)cc2n1", "target": "BRAF", "test": "cell-free assay, competition with immobilised ligand", "conditions": "1 µM", "measurement": "remaining binding", "result": "100%"}
{"SMILES": "COc1ccc(-c2csc(NN=C(CS(=O)(=O)c3ccccc3)c3ccc(F)cc3)n2)cc1", "target": "BRAF V600E", "test": "enzyme activity, inhibitor, ATP luminescence", "conditions": "10 µM", "measurement": "inhibition", "result": "89%"}
{"SMILES": "CNC(=O)c1ccc(Nc2ncc(C(F)(F)F)c(NCc3nccnc3N(C)S(C)(=O)=O)n2)cc1", "target": "BRAF V600E", "test": "cell-free assay, competition with immobilised ligand", "conditions": "0.1 µM", "measurement": "remaining binding", "result": "100%"}
{"SMILES": "NC(=S)NN=C(CS(=O)(=O)c1ccccc1)c1ccc(F)cc1", "target": "BRAF V600E", "test": "enzyme activity, inhibitor, ATP luminescence", "conditions": "1 µM", "measurement": "inhibition", "result": "76%"}
